PubChem BioAssay AID624011 (Broad Institute, 2012)
The source made the active and inactive calls.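 Rule for the calls: active = fitted curve reaching 35% inhibition at both 405 and 600 nm absorbance, in duplicate, within twice the top valid dose; inactive = the rest, including signal rising instead of falling.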

How the values were obtained:
[1] = bacterial growth inhibition with EDDHA chelator – absorbance 405 nm, dry powder, set 2, dose response (AID 624011); settings: P. aeruginosa + EDDHA, pyoverdine absorbance 405 nm, 24-30 h; at 50 µM (top of the series)
Outline: (§1)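 Assay system: P. aeruginosa ATCC 15692 cells | Quantity: Bacterial inoculum at final OD600 of 0.0000005 | Buffer or medium: Succinate-based M9 minimal medium, pH 7.0 | Compound dosing: 3-fold dilution series, 10 mM stock | Timing: Bacterial growth with compound 24-30 h at 37 °C, humidified | Signal: Absorbance at 405 nm reflecting pyoverdine production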

[2] = test system: P. aeruginosa + EDDHA, pyoverdine absorbance 405 nm, 24-30 h; assay: as above
Outline: as §1

In the case of `Cc1ccc(C(C#N)c2ccc(Cl)cc2)nc1C#N` (configuration not stated), the activity change, negative = inhibition [1] is reported as -8.79% (inactive).

In the case of `N#Cc1cccc(C(C#N)c2ccccc2OC(F)(F)F)n1` (configuration not stated), the activity change, negative = inhibition [1] is reported as 4.18% (inactive).

For `CCCCC(C#N)c1ccc(Cl)cc1F` (configuration not stated), the activity change, negative = inhibition [1] was -9.53% (inactive).

For `Cc1ccc(C(C#N)c2ccc(Cl)cc2)nc1` (configuration not stated), the activity change, negative = inhibition [1] was -6.12% (inactive).

With `CCCCC(C#N)c1ccc(Cl)cc1Cl` (configuration not stated) the activity change, negative = inhibition [1] was 4.33% (inactive).

With `N#CC(c1ccc(C(F)(F)F)c(Cl)n1)c1ccc(Cl)cc1Cl` (configuration not stated) the activity change, negative = inhibition [1] was 5.25% (inactive).

In the case of `N#CC(c1ccc(C(F)(F)F)c(Cl)n1)c1ccc(Cl)cc1F` (configuration not stated), the activity change, negative = inhibition [1] is reported as -8.56% (inactive).

For `Cc1ccc(C(C#N)c2ccccc2OC(F)(F)F)nc1C#N` (configuration not stated), the activity change, negative = inhibition [1] was 1.92% (inactive).

With `CCCCC(C#N)c1ccc(C(F)(F)F)cc1` (configuration not stated) the activity change, negative = inhibition [1] was -7.42% (inactive).

For `N#CC(CC1CC1)c1ccc(Cl)cc1` (configuration not stated), the activity change, negative = inhibition [1] was -6.92% (inactive).

For `N#CC(c1ccc(C(F)(F)F)cc1)c1ccc(C(F)(F)F)c(Cl)n1` (configuration not stated), the activity change, negative = inhibition [1] was 0.565% (inactive).

For `N#CC(c1cccc(Cl)n1)c1ccc(Cl)cc1Cl` (configuration not stated), the activity change, negative = inhibition [1] was -12.6% (inactive).

For `COc1cccc(C(C#N)c2ccc(F)cc2)n1` (configuration not stated), the AC35 [2] was > 50 µM (inactive).

For `N#Cc1cccc(C(C#N)c2ccc(Cl)cc2Cl)n1` (configuration not stated), the activity change, negative = inhibition [1] was -7.16% (inactive).

For `N#CC(c1ccc(Cl)cc1)c1ncccc1Cl` (configuration not stated), the AC35 [2] was 33.6 µM.

For `CCCC(C#N)c1ccc(Cl)cc1` (configuration not stated), the activity change, negative = inhibition [1] was 1.22% (inactive).

For `CC(C#N)(c1ccc(Cl)cc1)c1ccc(C(F)(F)F)cn1` (configuration not stated), the activity change, negative = inhibition [1] was -3.64% (inactive).

For `CC(C)CC(C#N)c1ccc(Cl)cc1` (configuration not stated), the activity change, negative = inhibition [1] was 1.37% (inactive).

In the case of `CCCCC(C#N)c1ccc(F)cc1` (configuration not stated), the activity change, negative = inhibition [1] is reported as -8.06% (inactive).

`N#CC(c1cccc(Cl)n1)c1ccc(Cl)cc1F` (configuration not stated) gave an AC35 [2] of 19.6 µM.

With `N#Cc1ccc(C(C#N)c2ccc(Cl)cc2Cl)nc1` (configuration not stated) the activity change, negative = inhibition [1] was 3.9% (inactive).

With `N#CC(c1ccc(C(F)(F)F)cc1)c1cccc(Cl)n1` (configuration not stated) the activity change, negative = inhibition [1] was -7.8% (inactive).

`N#CC(c1ccc(F)cc1)c1cccc(C(F)(F)F)n1` (configuration not stated) showed an AC35 [2] of 17.6 µM.

With `N#Cc1cccc(C(C#N)c2ccc(Cl)cc2)n1` (configuration not stated) the activity change, negative = inhibition [1] was -11.7% (inactive).

With `CCCCC(C#N)c1ccccc1OC(F)(F)F` (configuration not stated) the activity change, negative = inhibition [1] was 1.13% (inactive).

In the case of `CCCCC(C#N)c1ccc(Cl)cc1` (configuration not stated), the activity change, negative = inhibition [1] is reported as -0.942% (inactive).

For `N#CC(c1ccc(Cl)cc1)c1ccc(C(F)(F)F)cn1` (configuration not stated), the activity change, negative = inhibition [1] was 5.88% (inactive).

With `N#CC(c1ccc(C(F)(F)F)cc1)c1cccc(C(F)(F)F)n1` (configuration not stated) the activity change, negative = inhibition [1] was 0.339% (inactive).

In the case of `N#CC(c1ccc(Cl)cc1)c1ccc(C(F)(F)F)c(Cl)n1` (configuration not stated), the activity change, negative = inhibition [1] is reported as 1.79% (inactive).

With `N#CC(c1ccc(Cl)cc1Cl)c1ncccc1Cl` (configuration not stated) the activity change, negative = inhibition [1] was 5.69% (inactive).

In the case of `N#CC(c1cccc(C(F)(F)F)n1)c1ccccc1OC(F)(F)F` (configuration not stated), the activity change, negative = inhibition [1] is reported as -5.85% (inactive).

With `N#CC(c1ccc(C(F)(F)F)c(Cl)n1)c1ccccc1OC(F)(F)F` (configuration not stated) the activity change, negative = inhibition [1] was 2.22% (inactive).

`N#CC(c1cccc(C(F)(F)F)n1)c1ccc(Cl)cc1F` (configuration not stated) showed an AC35 [2] of 26.2 µM.

For `N#Cc1ccc(C(C#N)c2ccc(Cl)cc2)nc1` (configuration not stated), the activity change, negative = inhibition [1] was -6.67% (inactive).

For `N#CC(c1cccc(Cl)n1)c1ccccc1OC(F)(F)F` (configuration not stated), the activity change, negative = inhibition [1] was -13.5% (inactive).

`N#CC(c1ccc(Cl)cc1)c1cccc(Cl)n1` (configuration not stated) gave an AC35 [2] of 18 µM.

`N#CC(c1ccc(Cl)cc1)c1cccc(C(F)(F)F)n1` (configuration not stated) gave an AC35 [2] of 7.35 µM.
